Data reported in article PMC4545405 (ACS chemical biology, 2013).
Where two headings read alike, the source gives them in different places.

Experiments:
[1] = target: PelD (Pseudomonas aeruginosa, UniProt A0A0H2ZD98); assay: DRaCALA / DRaCALA-HTS inhibition of 32P-cdiGMP binding to PelD; conditions: for fraction bound of 32P-cdiGMP to PelD in DRaCALA-HTS: NCC1 library screen, cutoff 3 standard deviations below the average
[2] = target: T1, WspR (Pseudomonas aeruginosa, UniProt Q9HXT9); assay: DRaCALA inhibition of 32P-cdiGMP binding to WspR
[3] = system: PDE (RocR, PvrR, FimX) or PilZ (Alg44, PA3353) proteins; assay: DRaCALA inhibition of 32P-cdiGMP binding to PDE and PilZ proteins; set-up: species or system P. aeruginosa; conditions: Eb 50 μM
Procedure, shortened: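 Purified protein was mixed with ³²P-cdiGMP in the presence of 50 μM test compound or DMSO, then spotted on nitrocellulose. Spots were imaged by phosphorimager. Fraction bound = corrected bound-ligand intensity ÷ total spot intensity.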

[4] = target: T1, WspR; assay: WspR DGC activity assay by TLC; type: biochemical; conditions: for DGC activity of wild-type WspR (inhibition): 50 μM; for WspR activity after DTT treatment of preincubated WspR: with DTT
[5] = system: WspR with C49A substitution; assay: DGC activity assay of C49A WspR; type: biochemical, Pseudomonas aeruginosa; conditions: 50 μM
Procedure, shortened: (§1)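 Purified WspR point mutants (C49A, C240A, or AxxA at the RxxD I-site), expressed from cloned alleles. Diguanylate cyclase activity measured by thin-layer chromatography (TLC) with test compound or cdiGMP at 50 μM, against a DMSO control. Compounds were dissolved in DMSO.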

[6] = system: WspR with C240A substitution; assay: DGC activity assay of C240A WspR; type: biochemical, Pseudomonas aeruginosa; conditions: 50 μM
Procedure, shortened: as §1

[7] = system: AxxA WspR (RxxD I-site abolished); assay: DGC activity assay of AxxA WspR; type: biochemical, Pseudomonas aeruginosa; conditions: 50 μM
Procedure, shortened: as §1

[8] = system: P. aeruginosa PA14; assay: Growth curves; type: cell-based, Pseudomonas aeruginosa; conditions: 50 μM, LB, 37 °C, 16 hours, vs DMSO
Procedure, shortened: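 P. aeruginosa PA14 grown overnight in LB at 37 °C with shaking, then subcultured in LB with 50 μM test compound or 2% DMSO alone. Grown with shaking at 37 °C for 16 h. A600 read every 5 minutes.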

[9] = system: P. aeruginosa PA14 overexpressing DGCs; assay: Swim motility assay of PA14 overexpressing DGCs; type: cell-based, Pseudomonas aeruginosa; conditions: for change in swimming motility compared to the DMSO control: PA14 overexpressing PA0847, IPTG; for change in swimming motility compared to the DMSO control / increase in swimming diameter compared to the DMSO control: 50 μM
[10] = system: PA14 pMMB-WspR; assay: Crystal violet pellicle assay, DGC-dependent biofilm formation; type: cell-based, Pseudomonas aeruginosa; conditions: IPTG-induced WspR, static incubation 30 °C, 16 hours
[11] = system: PA14 ΔretS; assay: Crystal violet pellicle assay, DGC-independent biofilm formation; type: cell-based, Pseudomonas aeruginosa
[12] = target: Alg44 (Pseudomonas aeruginosa, UniProt Q9HY69); assay: DRaCALA / DRaCALA-HTS binding of 32P-cdiGMP to Alg44; conditions: for Kd: Kd of Alg44 binding to 32P-cdiGMP
Sequence of Alg44 (Q9HY69 whole entry): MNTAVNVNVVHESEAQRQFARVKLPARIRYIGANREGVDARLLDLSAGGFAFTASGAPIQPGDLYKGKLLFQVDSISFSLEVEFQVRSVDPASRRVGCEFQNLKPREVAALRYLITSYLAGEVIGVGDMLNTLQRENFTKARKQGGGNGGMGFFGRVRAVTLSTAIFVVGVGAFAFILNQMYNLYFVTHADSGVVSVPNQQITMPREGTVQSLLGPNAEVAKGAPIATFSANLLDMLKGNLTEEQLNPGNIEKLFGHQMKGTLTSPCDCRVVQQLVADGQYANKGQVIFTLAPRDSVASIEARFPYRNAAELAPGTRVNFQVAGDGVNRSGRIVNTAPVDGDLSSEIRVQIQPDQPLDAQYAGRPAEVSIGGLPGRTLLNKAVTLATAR

[13] = PA14 overexpressing PA1107, IPTG
[14] = PA14 overexpressing PA1120, IPTG
[15] = PA14 overexpressing PA1727, IPTG

Row | SMILES | fraction bound of 32P-cdiGMP to PelD in DRaCALA-HTS [1] | reduction of 32P-cdiGMP binding to PDE or PilZ proteins [3] | DGC activity of wild-type WspR (inhibition) [4] | WspR activity after DTT treatment of preincubated WspR [4] | DGC activity of C49A WspR (inhibition) [5] | DGC activity of C240A WspR (inhibition) [6] | DGC activity of AxxA WspR (inhibition) [7] | growth of P. aeruginosa PA14 [8] | change in swimming motility compared to the DMSO control [9] | increase in swimming diameter compared to the DMSO control [9, 13] | increase in swimming diameter compared to the DMSO control [9, 14] | increase in swimming diameter compared to the DMSO control [9, 15] | increase in swimming diameter compared to the DMSO control ([9]; PA14 overexpressing WspR, IPTG) | reduction of biofilm formation compared to the DMSO control [10] | DGC-independent biofilm formation [11] | other results
1 | O=c1c2ccccc2[se]n1-c1ccccc1 [Eb, ebselen] | below the positive cutoff of 3 standard deviations below the average | ≤ 25% | inhibited | returned WspR activity to the level of the DMSO control | still susceptible to inhibition | completely refractory | no longer inhibited | No difference in growth | no change in swimming motility | 3.4 fold | 2.5 fold | 1.1 fold | 2 fold | ~ 40% | Neither Eb nor EbO reduced biofilm formation | IC50 [1]: 5 ± 2 µM; inhibition at 50 µM ([1]; read-out: reduction of cdiGMP binding to PelD): 80%; IC50 [2]: 13.6 ± 0.5 µM; inhibition at 50 µM ([2]; read-out: reduction of cdiGMP binding to WspR): 90%; inhibition at 50 µM ([4]; read-out: reduction of WspR activity (velocity)): 87%; WspR velocity at varying substrate and Eb concentrations ([4]; varying substrate concentrations): reduced WspR velocity in a concentration dependent manner
2 | O=C1c2ccccc2[Se](=O)N1c1ccccc1 (centres unmarked) [EbO, ebselen oxide] |  | did not reduce | inhibited | returned WspR activity to the level of the DMSO control | still susceptible to inhibition | completely refractory | no longer inhibited | No difference in growth | no change in swimming motility | 4 fold | 3.4 fold | 1.3 fold | 2.5 fold | ~ 40% | Neither Eb nor EbO reduced biofilm formation | reduction of cdiGMP binding to PelD ([1]; compared to the DMSO control, Eb 50 μM): ~ 60%; IC50 ([1]; read-out: IC50 for PelD (inhibition of cdiGMP binding), DRaCALA): 5 ± 2 µM; IC50 for WspR (inhibition of cdiGMP binding) ([2]; DRaCALA): did not show inhibition; reduction of cdiGMP binding to WspR ([2]; compared to the DMSO control, Eb 50 μM, no preincubation): ~ 30%; reduction of 32P-cdiGMP binding to WspR after preincubation ([2]; preincubation of WspR for 30 minutes before addition of 32P-cdiGMP): 86%; reduction of WspR activity (velocity) ([4]; 10 μM GTP, inhibitor 50 μM): 87%; reversal of cdiGMP-mediated repression of swimming, concentration dependence ([9]; PA14 overexpressing PA3702, IPTG, different concentrations): at a lower concentration
3 | Nc1nc2c(ncn2[C@@H]2O[C@@H]3COP(=O)(O)O[C@H]4[C@@H](O)[C@H](n5cnc6c(=O)[nH]c(N)nc65)O[C@@H]4COP(=O)(O)O[C@H]3[C@H]2O)c(=O)[nH]1 [cdiGMP, cyclic-di-GMP] | no binding was observed |  | inhibited |  | still susceptible to inhibition | inhibited | no longer inhibited |  |  |  |  |  |  |  |  | average fraction bound of 32P-cdiGMP to Alg44 with cdiGMP competitor ([12]; 384-well plate, 25 μM unlabeled cdiGMP): 0.007±0.005; Kd ([12]; 384 well format, HTS-DRaCALA): 0.239 ± 0.007 µM; Kd ([12]; fraction bound in individual reaction mixtures): 0.38 ± 0.02 µM
